Measurements taken from ChEMBL document CHEMBL4130570, “Characteristic α-Acid Derivatives from Humulus lupulus with Antineuroinflammatory Activities” (J Nat Prod, 2017).
Active and inactive are the calls of the source. The rule behind the calls is not given here.

How the values were obtained:
BV-2 [1] = assay: Cytotoxicity against mouse BV2 cells assessed as reduction in cell viability at 1 to 100 uM after 24 hrs by MTT assay; type: cell-based; details: bv-2, 24 h
How it was run: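 BV2 cells after 24 h treatment; supernatant removed, MTT 0.25 mg/mL added for 4 h at 37 °C, formazan dissolved in DMSO, absorbance read at 490 nm.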

BV-2 [2] = assay: Antineuroinflammatory activity in mouse BV2 cells assessed as inhibition of LPS-induced nitric oxide production after 24 hrs by griess assay; type: functional, cell-based; details: BV-2, 24 h
How it was run: (§1)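 BV2 microglia plated at 5 × 10^4 cells/well, exposed to compound (1, 3, 10, 30, 100 μM) together with LPS 100 ng/mL for 24 h. Nitrite in medium quantified by Griess reagent (1% sulfanilamide; 0.1% naphthylethylenediamine dihydrochloride, 2% phosphoric acid), 15 min at room temperature, absorbance 540 nm. Mean ± SE of three independent experiments.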

BV-2 [3] = assay: Antineuroinflammatory activity in mouse BV2 cells assessed as inhibition of LPS-induced nitric oxide production at 100 uM after 24 hrs by griess assay; type: functional, cell-based; how it was run: as §1

SMILES	Activity (BV-2 [1])	IC50 (BV-2 [2]) [µM]	inhibition (BV-2 [3])
CC1(C)C[C@@H](O)[C@@]23CC[C@H](O)[C@@](C)(CC[C@H]12)C3	Non-Toxic		
CC(C)=CC[C@@]1(O)C(=O)C(C(=O)CC(C)C)=C(O)C2=C1OC(C)(C)[C@H](O)C2	Non-Toxic		
CC(C)=CCC1(CC=C(C)C)C(=O)C(O)=C(O)C1=O [HULUPINIC ACID]	Non-Toxic		
CC(C)=CCc1c(O)c2c(c(C(=O)CC(C)C)c1O)O[C@@H](C(C)(C)O)C2	Non-Toxic		
CC(C)=CCC1=C2O[C@H](C(C)(C)O)C[C@@]2(O)C(=O)C(C(=O)CC(C)C)=C1O	Non-Toxic		
COc1cc(O)c(CC=C(C)C)c2c1C(=O)C[C@@H](c1ccc(O)cc1)O2	Non-Toxic	19.5	
COc1ccc(/C=C/C(=O)c2c(O)cc(OC)c(CC=C(C)C)c2O)cc1	Non-Toxic	57.7	
COc1cc(O)c(CC=C(C)C)c(O)c1C(=O)/C=C/c1ccc(O)cc1 [XANTHOHUMOL]	Non-Toxic	7.92	
CC(C)=CC[C@@]1(O)C(=O)C(C(=O)CC(C)C)=C(O)C2=C1O[C@H](C(C)(C)O)C2	Non-Toxic		
CC(C)(O)[C@H]1C[C@@](C(=O)O)([C@H]2CC(=O)OC2(C)C)C(=O)O1	Non-Toxic		
CC(C)=CC[C@@]1(O)C(=O)C(C(=O)C(C)C)=C(O)C2=C1O[C@H](C(C)(C)O)C2	Non-Toxic		
CC(C)=CCc1c(O)c2c(c(C(=O)CC(C)C)c1O)O[C@H](C(C)(C)O)C2	Non-Toxic		
CC(C)=CC[C@@]1(O)C(=O)C(C(=O)CC(C)C)=C(O)C2=C1O[C@@H](C(C)(C)O)C2	Non-Toxic		
CC(C)=CC[C@@]1(O)C(=O)C(C(=O)C(C)C)=C(O)C2=C1OC(C)(C)[C@@H](O)C2	Non-Toxic		Active
CC(C)=CC[C@@]1(O)C(=O)C(C(=O)CC(C)C)=C(O)C2=C1OC(C)(C)[C@@H](O)C2	Non-Toxic		
CC(C)=CCc1c(O)cc(O)c2c(=O)cc(C(C)C)oc12	Non-Toxic	21.4	
